Columns and labels:
Type in all cases: functional
[1] = tested on: Rattus norvegicus; experiment: Percentage change in total triglycerides was determined in vivo in male Sprague-Dawley rats
Outline: (§1)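 Compounds given in the diet to groups of six rats for 8 days, after a 7-day lead-in; dose expressed as mg/kg/day. At termination, rats anesthetized with CO2 and bled from the carotid artery, and serum separated. Values are % change or ratio versus gemfibrozil (set = 1), each relative to an untreated control group; significance P < 0.05.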

[2] = tested on: Rattus norvegicus; experiment: Percentage change in total cholesterol was determined in vivo in male Sprague-Dawley rats; outline: as §1
[3] = tested on: Rattus norvegicus; experiment: In vivo biological activity against Apo A-I relative to gemfibrozil in male Sprague-Dawley rats; outline: as §1
[4] = tested on: Rattus norvegicus; experiment: In vivo biological activity against HDL relative to gemfibrozil in male Sprague-Dawley rats; outline: as §1
[5] = tested on: Rattus norvegicus; experiment: Dose administered for testing biological activity in vivo in male Sprague-Dawley rats; outline: as §1

Row | SMILES | Change [1] [%] | Change [2] [%] | Activity [3] | Activity [4] | Dose [5] [mg/kg/day]
1 | Cc1ccc(Cl)cc1/N=C(\S)NCC(C)(C)C(N)=O | -49 | -3 | 1.15 | 0.57 | 41
2 | Cc1ccc(Cl)cc1/N=C(\S)NCCO | -56 | 40 | 1.06 | 0.61 | 52
3 | Cc1ccc(Cl)cc1NC(=O)NCC(C)(C)C(=O)O | -21 | 74 | 0.32 | 0.36 | 73
4 | Cc1ccc(C)c(N/C(S)=N/CC(C)(C)C(=O)O)c1 | 69 | 73 | 0.93 | 0.54 | 78
5 | COc1ccc(Cl)cc1/N=C(\S)NCC(C)(C)C(=O)O | -28 | 9 | 0.27 | 0.62 | 77
6 | Cc1ccc(Cl)cc1/N=C(\S)N1CCCC(C)(C(=O)O)C1 (stereo not given) | 15 | 14 | -0.16 | 0.33 | 81
7 | Cc1ccc(Cl)cc1/N=C(\S)NCC1(C(=O)O)CCC1 | -39 | 36 | 0.49 | 1.19 | 76
8 | COC(=O)C(C)(C)C/N=C(\S)Nc1cc(Cl)ccc1C | -12 | -12 | 1.81 | 0.93 | 74
9 | Cc1ccc(Cl)cc1/N=C(\S)NCC1(C(=O)O)CCCC1 | -61 | 41 | 0.55 | 1.09 | 67
10 | Cc1ccc(Cl)cc1/N=C(\S)NCC1(C(=O)O)CCCCC1 | -54 | 21 | 0.32 | 0.73 | 88
11 | Cc1ccc(C)c(OCCCC(C)(C)C(=O)O)c1 [GEMFIBROZIL] | -43 | -23 | 1 | 1 | 46
